# Assay outcomes: PubChem BioAssay, Broad Institute
# SR-BI HDL uptake – inhibitors of SR-BI mediated HDL lipid uptake, primary screen, ldlA[mSR-BI] cells, fluorescence, single point. Scavenger receptor class B member 1 (Mus musculus), Q61009. ldlA[mSR-BI] CHO cells, DiI-HDL uptake fluorescence, 3 h. inhibition, % at 12.5 µM. 320,000 compounds, 0.96% hits. AID 488896, 2010;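 active = mean replicate inhibition of at least 70% and a set share of replicates each scoring 70 or more; inconclusive = meets just one of the two criteria; inactive = fails both criteria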
# HIV Env fusion – inhibitors of HIV-1 Env-driven cell-cell fusion, primary screen, HeLa-JRFL effector, CEM21 target cells, luciferase. AID 651610, 2012. 360,000 compounds, 1.1% hits. inhibition, % at 12.3 µM;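 active = mean replicate inhibition score of at least 50 and every replicate individually at or above 50; inconclusive = only one of the two criteria met; inactive = mean below 50 and not all replicates reaching 50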
# Rtt109 HAT inh – inhibitors of C. albicans Rtt109/Vps75 HAT, primary screen, biochemical, ThioGlo CoA-SH fluorescence, plate reader; Histone acetyltransferase RTT109 (Candida albicans (strain SC5314 / ATCC MYA-2876)), …; purified Rtt109/Vps75, 4 h; inhibition, % at 34.9 µM; 330,000 compounds, 0.16% hits; AID 540336, 2011;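 active = inhibition of at least 50% in every replicate; inconclusive = best replicate reaches 50% inhibition but some replicates fall short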
# Target sequence (Q5AAJ8 whole entry, looked up): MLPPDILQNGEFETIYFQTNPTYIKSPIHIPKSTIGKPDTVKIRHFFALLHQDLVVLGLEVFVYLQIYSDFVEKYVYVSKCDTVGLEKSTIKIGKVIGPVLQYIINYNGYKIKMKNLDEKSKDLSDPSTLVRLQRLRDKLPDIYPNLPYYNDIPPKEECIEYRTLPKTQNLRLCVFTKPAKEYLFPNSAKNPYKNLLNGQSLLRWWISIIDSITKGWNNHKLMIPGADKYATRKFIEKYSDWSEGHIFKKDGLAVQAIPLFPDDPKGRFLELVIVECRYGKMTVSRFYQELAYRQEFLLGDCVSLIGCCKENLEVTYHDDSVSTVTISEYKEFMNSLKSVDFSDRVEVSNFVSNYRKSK
# SR-BI DiI-HDL act – activators of SR-BI mediated DiI-HDL uptake, primary screen, ldlA[mSR-BI] CHO cells, DiI fluorescence; activation, % at 12.5 µM; 3 h; 100 = double the neutral-control signal; 320,000 compounds, 0.096% hits; AID 504775, 2011;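 active = mean replicate activation of at least 60% and every replicate at or above 60%; inconclusive = mean or all-replicate condition met, but not both; inactive = mean below 60% and not all replicates reaching 60%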
#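 Material: SR-BI-overexpressing, LDLR-lacking CHO cells | Dosing: Single compound concentration, delivered by pin transfer | Probe or stimulus: Labelled HDL, 10 µg/mL | Signal: Bottom-read cell fluorescence after medium removal, ex 550/em 595 nm | Schedule: 3 h, 37 °C | Evaluation: HDL uptake via cellular fluorescence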
# N-glyco inh – increase of ERlucT glycosylation luciferase signal, primary screen, N-linked glycosylation inhibitor project, D54 ERlucT cells, luminescence, set 2 | AID 588692, 2011 | reporter increase, % at 12.5 µM | 360,000 compounds, 0.23% hits | D54 ERlucT glycosylation luciferase reporter, 24 h; percent of 100 nM tunicamycin response;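 active = mean luciferase reporter signal, scaled so untreated is 0 and the glycosylation-blocking control 100, at or above a set limit in every replicate; inconclusive = mean reaches the limit but not every replicate does; inactive = mean below the limit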;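 note: luciferase carries N-glycosylation sites so blocking glycosylation raises the light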
# PglD inh – C. jejuni PglD acetyltransferase inhibitors, primary screen, biochemical, DTNB colorimetric, single point; purified PglD enzyme, DTNB colorimetric CoA detection; inhibition, % at 12.5 µM; 360,000 compounds, 0.098% hits; in the data active = inhibition above about 16%, passing the limit was not always enough; inconclusive = no clear call, values can overlap the other calls
# A number is an active result; – = inactive; ? = inconclusive; · = no result given; ! = not confirmed by another sample; [ ] = another dose, or the depositor's remark. Sampled rows, rich in hits. Any-hit rate of the full collection: about 1.9%.
SMILES,SR-BI HDL uptake,HIV Env fusion,Rtt109 HAT inh,SR-BI DiI-HDL act,N-glyco inh,PglD inh
COc1ccc2ncn(-c3ccccc3)c2c1,–,68,–,–,–,–
Cc1ccc(NS(=O)(=O)c2ccc3c(c2)n(C)c(=O)n3C)cc1,–,·,–,135,–,–
C[C@@H]1CN([C@@H](C)CO)C(=O)c2ccccc2-c2ccccc2CO[C@@H]1CN(C)C(=O)CCC(F)(F)F,·,–,·,·,·,–
CC1CC[C@@]2(OC1)O[C@H]1CC3[C@@H]4C[C@@H](O)[C@@]5(O)C[C@@H](O)[C@H](O)C[C@]5(C)[C@H]4CC[C@]3(C)[C@H]1[C@@H]2C (stereo not given in full),–,–,–,68.8,–,·
CCOC(=O)C1Sc2ccccc2NC1=O (stereo not given),–,–,–,–,–,–
Cc1cc(C)c2nc(NNC(=O)c3ccc(S(=O)(=O)N4CCc5ccccc5C4)cc3)sc2c1,133,–,–,–,–,–
C[C@]12C(=O)N(c3cccc(Cl)c3)C(=O)N1[C@@H]1c3ccccc3OC[C@@H]1[C@H]2c1ccccc1,–,55.6,–,–,–,–
C[C@H](CO)N1C[C@H](C)[C@H](CN(C)C)Oc2ccc(NS(=O)(=O)c3cccs3)cc2C1=O,·,·,·,·,·,–
COc1ccc(-c2nc3ccccc3n2Cc2ccccc2)cc1,–,·,–,–,–,–
CCN(CCO)Cc1csc2ccc(Cl)cc12,–,–,–,70.0,–,·
CCOc1ccccc1/C=N/NC(=O)c1cc(C(C)C)[nH]n1,72.5,–,–,–,–,–
COc1ccccc1NC(=O)N[C@H]1C=C[C@H](CC(=O)N[C@@H](C)c2ccccc2)O[C@@H]1CO,·,–,·,·,·,–
CCOC(=O)c1c(C)[nH]c(C(=O)N/N=C\c2ccccc2O)c1C,85,·,–,–,–,–
O=c1c2c(nc3c(-c4ccc(Cl)cc4)c[nH]n13)CCCC2,–,62,–,–,–,–
O=C(Nc1ccc(S(=O)(=O)N2CCCCC2)cc1)c1ccc(CN2CCOCC2)cc1,–,·,–,–,–,–
CC(C)Cc1cc(C(=O)Nc2ccccc2)c2ccccc2n1,70.2,–,–,–,–,–
O=c1[nH]c(SCCOc2ccccc2)nc2ccccc12,–,–,–,–,–,–
O=C(CSc1nnc(COc2ccc(Cl)cc2)o1)N(c1ccccc1)C1CCS(=O)(=O)C1 (stereo not given),·,65,·,·,–,–
O=C(Nc1cccc(F)c1)N1C[C@@H]2[C@H](c3ccccc31)[C@H](CO)N2C(=O)C1CCOCC1,·,·,·,·,·,–
COCCOC(=O)N1C(=O)[C@@]2(c3cc(C#Cc4ccc(OC)cc4)ccc31)[C@H](c1ccc(OCCO)cc1)N1[C@H](c3ccccc3)[C@H](c3ccccc3)OC(=O)[C@H]1[C@@H]2C(=O)N1CCN(c2ncccn2)CC1,·,–,·,·,·,–
CCOC(=O)N1CCN(C(=O)CSCC(=O)Nc2nc(-c3ccc(-c4ccccc4)cc3)cs2)CC1,85.4,–,–,–,–,–
O=C(C1CC1)N1CC[C@@H]2[C@@H](CO)Nc3ccc(C#Cc4ccc(F)cc4)cc3[C@@H]21,·,·,·,·,·,–
Cc1ccc(C)c(N(C(=O)c2nsc(Cl)c2Cl)C(C(=O)NC2CCCC2)c2ccc(O)cc2)c1 (stereo not given),–,89,?,–,–,–
O=C(O)c1ccc(N2C(=O)CC(SC(=Nc3ccccc3)Nc3ccccc3)C2=O)cc1 (stereo not given),–,·,–,–,–,·
CC(/C=N\NC(=O)Cn1c(C)nc2ccccc21)=C\c1ccccc1,–,86,–,–,–,–
SMILES,SR-BI HDL uptake,HIV Env fusion,Rtt109 HAT inh,SR-BI DiI-HDL act,N-glyco inh,PglD inh
COc1ccc(OC)c2c1C(=O)C(Cl)=C(Cl)C2=O,–,94,–,–,–,–
COc1ccc(/C=C2\SC(=O)N(CCCC(=O)Nc3cc(Cl)ccc3C(=O)O)C2=O)cc1,–,61,–,–,–,·
Cc1ccc(S(=O)(=O)N(C)C[C@@H]2Oc3ccc(NC(=O)Nc4cccc5ccccc45)cc3CC(=O)N([C@@H](C)CO)C[C@@H]2C)cc1,·,56[16.7 µM],·,·,·,–
O=C(Cc1cccc(NC(=O)C2CCCN(C(=O)C3CC3)C2)c1)Nc1ccc(C(=O)N2CCCCC2)cc1 (stereo not given),75,–,–,–,–,–
CCN1[C@H](C(=O)NC2CCC2)[C@@H](CO)[C@@H]2Cn3c(ccc(-c4ccc(OC)cc4)c3=O)[C@@H]21,·,·,·,·,·,–
CS(=O)(=O)c1ccc(Sc2nc3ccccc3s2)c([N+](=O)[O-])c1,–,·,–,–,40,–
COc1cc(OC)cc(-c2sc3ccc(OC)cc3c2C#CC(C)(C)O)c1,–,–,–,–,–,–
COc1ccc(C)cc1NC(=O)NNC(=O)c1ccoc1C,–,–,–,–,–,–
COc1cccc(/C=C2\SC(=S)N(CCC(=O)N3CCCCC3)C2=O)c1,–,–,–,–,39,–
C/C=C/c1ccc2c(c1)O[C@H](CN(C)C(=O)CN(C)C)[C@@H](C)CN([C@H](C)CO)S2(=O)=O,·,–,·,·,·,–
CC(C)OC(=O)c1c(NC(=O)Cn2cnc([N+](=O)[O-])n2)sc2c1CCCC2,75,–,–,·,–,–
CN(C)C(=O)[C@H]1[C@H](CO)[C@H]2Cn3c(ccc(C4=CCCCC4)c3=O)[C@@H]1N2Cc1ccccc1,·,·,·,·,·,–
CC(C)C#Cc1ccc([C@H]2[C@@H](C#N)N(C(=O)c3ccccn3)[C@@H]2CO)cc1,·,–,·,·,·,–
Cc1cc(C(=O)Nc2ccccc2)c2ccccc2n1,–,–,–,–,–,–
O=C(N[C@H]1CC[C@@H](CCn2cc(-c3ccccn3)nn2)O[C@@H]1CO)c1cccnc1,·,–,·,·,·,–
CCOc1ccc(-c2cc3cc(OC)c(OC)cc3c(C)n2)cc1,74,–,–,–,–,–
COCCn1c(SCC(=O)Nc2ccc(NC(=O)c3ccco3)c(OC)c2)nc2ccccc2c1=O,74,·,–,–,–,–
CC[C@@]1(C(=O)OC)N[C@H](CN(C)S(=O)(=O)c2ccc(-c3ccccc3)cc2)[C@@H]2C(=O)N(Cc3ccccc3)C(=O)[C@@H]21,–,138.5,–,–,–,–
CCn1cc(/C=N\NC(=O)C2(C)CC2(Cl)Cl)c(C)n1 (stereo not given),–,·,–,–,–,–
O=C1C(=O)N(CCN2CCOCC2)C(c2ccc(Cl)c(Cl)c2)/C1=C(/O)c1ccc2c(c1)OCO2 (stereo not given),–,63,–,–,–,–
COc1ccc(OC)c(/C=N/NC(=O)c2cc3c(OC)cccc3[nH]2)c1,–,–,–,–,–,·
